From ChEMBL document CHEMBL1137220, “2-(2-(dimethylaminomethyl)phenoxy)-5-iodophenylamine: an improved serotonin transporter imaging agent” (J Med Chem, 2004)
“And” between values parts separate entries of the source, which are not always exact repeats. Equal entries are not always repeated.

Key:
[1] = Regional brain distribution in rat cortex was determined after 30 min of intravenous administration of the compound; [125I]- is used as radioactive isotope; assay type: ADME; conditions: in vivo, 0.5 h
Method in brief: (§1)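 Rats, three per group, injected with 10 μCi tracer in 0.2 mL saline via the femoral vein under ether anesthesia and killed by cardiac excision at the stated time. Cortex (frontal plus occipital), striatum, hippocampus, cerebellum and hypothalamus were dissected, weighed and gamma-counted. Values are % dose/g, calculated by comparison with counts of a 100-fold diluted aliquot of the injected dose.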

[2] = Regional brain distribution in rat cortex was determined after 120 min of intravenous administration of the compound; [125I]- is used as radioactive isotope; assay type: ADME; conditions: in vivo, 2 h; method in brief: as §1
[3] = Distribution ratio in striatum and cerebellum was determined after 30 min of intravenous administration of the compound; [125I]- is used as radioactive isotope; assay type: ADME, tissue-based; conditions: rat, 0.5 h
Method in brief: (§2)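 Rats, three per group, given 10 μCi tracer in 0.2 mL saline into the femoral vein under ether anesthesia, then killed by cardiac excision at the stated time. Brain regions were dissected, weighed and counted. Percent dose/g was calculated against a 1% diluted aliquot of the injected dose. The ratio is (region − cerebellum)/cerebellum on a % dose/g basis, with cerebellum as background.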

[4] = Distribution ratio in hippocampus and cerebellum was determined after 11 hrs of intravenous administration of the compound; [125I]- is used as radioactive isotope; assay type: ADME, tissue-based; conditions: rat
Method in brief: (§3)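 After femoral-vein injection of 10 μCi [¹²⁵I] tracer in 0.2 mL saline under ether anaesthesia (three rats per group), brain regions were dissected, weighed and counted: cortex (frontal plus occipital), hippocampus, hypothalamus and cerebellum. %dose/g was calculated against a diluted injected-dose standard. Ratio = (region − cerebellum)/cerebellum on a %dose/g basis, with cerebellum as the background region.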

[5] = Distribution ratio in striatum and cerebellum was determined after 11 hrs of intravenous administration of the compound; [125I]- is used as radioactive isotope; assay type: ADME, tissue-based; conditions: rat; method in brief: as §2
[6] = Distribution ratio in hippocampus and cerebellum was determined after 30 min of intravenous administration of the compound; [125I]- is used as radioactive isotope; assay type: ADME, tissue-based; conditions: rat, 0.5 h; method in brief: as §3
[7] = Distribution ratio in hippocampus and cerebellum was determined after 240 min of intravenous administration of the compound; [125I]- is used as radioactive isotope; assay type: ADME, tissue-based; conditions: rat, 4 h; method in brief: as §3
[8] = Distribution ratio in hypothalamus and cerebellum was determined after 60 min of intravenous administration of the compound; [125I]- is used as radioactive isotope; assay type: ADME, tissue-based; conditions: rat, 1 h; method in brief: as §2
[9] = Distribution ratio in hypothalamus and cerebellum was determined after 120 min of intravenous administration of the compound; [125I]- is used as radioactive isotope; assay type: ADME, tissue-based; conditions: rat, 2 h; method in brief: as §3
[10] = Distribution ratio in hypothalamus and cerebellum was determined after 11 hours of intravenous administration of the compound; [125I]- is used as radioactive isotope; assay type: ADME, tissue-based; conditions: rat; method in brief: as §3
[11] = Regional brain distribution in rat hippocampus was determined after 30 min of intravenous administration of the compound; [125I]- is used as radioactive isotope; assay type: ADME, tissue-based; conditions: in vivo, 0.5 h; method in brief: as §1
[12] = Regional brain distribution in rat cerebellum was determined after 2 min of intravenous administration of the compound; [125I]- is used as radioactive isotope; assay type: ADME, tissue-based; conditions: in vivo; method in brief: as §1
[13] = Regional brain distribution in rat striatum was determined after 6 hours of intravenous administration of the compound; [125I]- is used as radioactive isotope; assay type: ADME, tissue-based; conditions: in vivo; method in brief: as §1
[14] = Regional brain distribution in rat cerebellum was determined after 60 min of intravenous administration of the compound; [125I]- is used as radioactive isotope; assay type: ADME, tissue-based; conditions: in vivo, 1 h; method in brief: as §1
[15] = Regional brain distribution in rat hippocampus was determined after 2 min of intravenous administration of the compound; [125I]- is used as radioactive isotope; assay type: ADME, tissue-based; conditions: in vivo; method in brief: as §1
[16] = Regional brain distribution in rat hypothalamus was determined after 2 min of intravenous administration of the compound; [125I]- is used as radioactive isotope; assay type: ADME, tissue-based; conditions: in vivo; method in brief: as §1
[17] = Regional brain distribution in rat cerebellum was determined after 24 hours of intravenous administration of the compound; [125I]- is used as radioactive isotope; assay type: ADME, tissue-based; conditions: in vivo; method in brief: as §1
[18] = Regional brain distribution in rat hippocampus was determined after 240 min of intravenous administration of the compound; [125I]- is used as radioactive isotope; assay type: ADME, tissue-based; conditions: in vivo, 4 h; method in brief: as §1
[19] = Regional brain distribution in rat hippocampus was determined after 6 hours of intravenous administration of the compound; [125I]- is used as radioactive isotope; assay type: ADME, tissue-based; conditions: in vivo; method in brief: as §1
[20] = Biodistribution in rat blood was determined after 2 min of intravenous administration of the compound; [125I]- is used as radioactive isotope; assay type: ADME, organism-based; conditions: in vivo
Method in brief: (§4)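 Rats under ether anesthesia, three per group, received 10 μCi tracer in 0.2 mL saline into the femoral vein. They were killed by cardiac excision under ether at each time point. Organs were removed, weighed and counted. Percent dose per organ was calculated against a 1%-of-injected-dose standard counted at the same time.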

[21] = Biodistribution in rat brain was determined after 2 min of intravenous administration of the compound; [125I]- is used as radioactive isotope; assay type: ADME, organism-based; conditions: in vivo; method in brief: as §4
[22] = Biodistribution in rat spleen was determined after 11 hours of intravenous administration of the compound; [125I]- is used as radioactive isotope; assay type: ADME, organism-based; conditions: in vivo
Method in brief: (§5)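 Rats, three per group, under ether anaesthesia, received 10 μCi of [¹²⁵I]-labelled tracer in 0.2 mL saline into the femoral vein. They were killed by cardiac excision under ether at each time point. Organs were removed, weighed and counted. Percent dose per organ was calculated against counts of a 1% aliquot of the injected dose (100-fold diluted) counted at the same time.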

[23] = Biodistribution in rat lung was determined after 240 min of intravenous administration of the compound; [125I]- is used as radioactive isotope; assay type: ADME, organism-based; conditions: in vivo, 4 h; method in brief: as §4
[24] = Biodistribution in rat lung was determined after 6 hours of intravenous administration of the compound; [125I]- is used as radioactive isotope; assay type: ADME, organism-based; conditions: in vivo; method in brief: as §4
[25] = Biodistribution in rat muscle was determined after 2 min of intravenous administration of the compound; [125I]- is used as radioactive isotope; assay type: ADME, organism-based, Muscle tissue; conditions: in vivo; method in brief: as §5
[26] = Biodistribution in rat blood was determined after 120 min of intravenous administration of the compound; [125I]- is used as radioactive isotope; assay type: ADME, organism-based; conditions: in vivo, 2 h; method in brief: as §4
[27] = Biodistribution in rat heart was determined after 120 min of intravenous administration of the compound; [125I]- is used as radioactive isotope; assay type: ADME, organism-based; conditions: in vivo, 2 h; method in brief: as §4
[28] = Biodistribution in rat heart was determined after 6 hours of intravenous administration of the compound; [125I]- is used as radioactive isotope; assay type: ADME, organism-based; conditions: in vivo; method in brief: as §4
[29] = Biodistribution in rat thyroid was determined after 2 min of intravenous administration of the compound; [125I]- is used as radioactive isotope; assay type: ADME, organism-based, Thyroid gland; conditions: in vivo; method in brief: as §5
[30] = Biodistribution in rat liver was determined after 120 min of intravenous administration of the compound; [125I]- is used as radioactive isotope; assay type: ADME, organism-based; conditions: in vivo, 2 h; method in brief: as §4
[31] = Biodistribution in rat liver was determined after 240 min of intravenous administration of the compound; [125I]- is used as radioactive isotope; assay type: ADME, organism-based; conditions: in vivo, 4 h; method in brief: as §4
[32] = Biodistribution in rat lung was determined after 11 hours of intravenous administration of the compound; [125I]- is used as radioactive isotope; assay type: ADME, organism-based; conditions: in vivo; method in brief: as §4
[33] = Biodistribution in rat liver was determined after 24 hours of intravenous administration of the compound; [125I]- is used as radioactive isotope; assay type: ADME, organism-based; conditions: in vivo; method in brief: as §4
[34] = Biodistribution in rat kidney was determined after 24 hours of intravenous administration of the compound; [125I]- is used as radioactive isotope; assay type: ADME, organism-based; conditions: in vivo; method in brief: as §4

Compound `CN(C)Cc1ccccc1Oc1ccc(I)cc1N` has a Dose/g [1] of 1.25%, a Dose/g [2] of 0.51% and a Dose/g [3] of 0.83%. The Dose/g [4] was 0.09%, the Dose/g [5] was 0.14% and the Dose/g [6] was 0.68%. For the same compound, the Dose/g [7] was 2.47%, the Dose/g [8] was 1.92% and the Dose/g [9] was 3.49%. For the same compound, the Dose/g [10] was 0.44%, the Dose/g [11] was 1.06% and the Dose/g [12] was 0.79% and 0.64%. For the same compound, the Dose/g [13] was 0.068%, the Dose/g [14] was 0.41% and the Dose/g [15] was 0.86%. For the same compound, the Dose/g [16] was 0.96%, the Dose/g [17] was 0.0049% and the Dose/g [18] was 0.2%. It also gave a Dose/g [19] of 0.059%, a Dose [20] of 5.75% and a Dose [21] of 1.77%. It also gave a Dose [22] of 0.09%, a Dose [23] of 0.37% and a Dose [24] of 0.25%. For the same compound, the Dose [25] was 25.9%, the Dose [26] was 3.15% and the Dose [27] was 0.13%. For the same compound, the Dose [28] was 0.08%, the Dose [29] was 0.1% and the Dose [30] was 4.9%. It also gave a Dose [31] of 3.52%, a Dose [32] of 0.16% and a Dose [33] of 1.83%. For the same compound, the Dose [34] was 0.17%.
